Compound activity (PubChem)
Compounds with a hit are over-represented: about 2.9% of the library has one in this group of screens.
SENP7 block: SENP7 protease inhibitors, primary screen, biochemical, luminescence, uHTS; Sentrin-specific protease 7 (Homo sapiens), Q9BQF6; recombinant SENP7, Z-RLRGG-aminoluciferin luminescence, 40 min; inhibition, % at 5 µM; 1.5% of 330,000 active;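 active = inhibition above about 50% at the single test dose, limit read from the data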;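 also: plate controls were DMSO with enzyme for no effect and no enzyme buffer wells for full effect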
SENP8 block-1: human SENP8 protease inhibitors, primary screen, biochemical, fluorescence, Nedd8 protein substrate, uHTS; 0.64% of 360,000 active; AID 602440, 2012; recombinant SENP8; Sentrin-specific protease 8 (Homo sapiens), Q96LD8; inhibition, % at 20 µM; in the data active = inhibition mostly above about 40%, no sharp cut-off; inactive = mostly below about 27%
SENP6 inh: SENP6 protease inhibitors, primary screen, biochemical, luminescence, uHTS; Recombinant SENP6 catalytic domain, aminoluciferin luminescence; inhibition, % at 10 µM; 1.8% of 330,000 active;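 active = inhibition above about 50% at the single tested dose, limit read from the data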;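 also: plate controls were DMSO wells with enzyme for no effect and DMSO wells lacking enzyme for full effect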
Target sequence (Q9GZR1 628-1112 limits assumed): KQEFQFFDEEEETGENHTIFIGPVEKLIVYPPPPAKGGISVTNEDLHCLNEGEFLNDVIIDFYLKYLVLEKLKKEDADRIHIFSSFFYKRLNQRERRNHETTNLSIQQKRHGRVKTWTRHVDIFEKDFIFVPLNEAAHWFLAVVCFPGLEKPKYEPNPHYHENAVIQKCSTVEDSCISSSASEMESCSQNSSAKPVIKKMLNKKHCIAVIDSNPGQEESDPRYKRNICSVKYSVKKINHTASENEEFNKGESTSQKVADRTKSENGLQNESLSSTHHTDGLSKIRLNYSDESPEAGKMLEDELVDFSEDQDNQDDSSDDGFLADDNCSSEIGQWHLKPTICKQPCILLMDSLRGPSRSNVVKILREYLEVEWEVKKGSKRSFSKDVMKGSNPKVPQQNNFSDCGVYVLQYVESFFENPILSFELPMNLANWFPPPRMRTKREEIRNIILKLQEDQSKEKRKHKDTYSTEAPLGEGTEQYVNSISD
HSP90 inh: HSP90 inhibitors, primary screen, cell lysate, luminescence | AID 1789, 2009 | inhibition, % at 5.6 µM | Heat shock protein HSP 90 (rabbit reticulocyte lysate; luciferase refolding) | Rabbit reticulocyte lysate, luciferase refolding luminescence, 3 h | 0.91% of 290,000 active;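 active = inhibition above the screen-wide mean plus 3 SD, computed separately per campaign, cut at about 16% in these data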;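 also: 0% = DMSO wells and 100% = 60 µM geldanamycin wells; inhibitors lower the luminescence because luciferase stays unfolded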
SENP8 block-2: SENP8 protease inhibitors, primary screen, biochemical, luminescence; 1.2% of 330,000 active; AID 2540, 2010; inhibition, % at 10 µM; purified SENP8, Z-RLRGG-aminoluciferin cleavage; Sentrin-specific protease 8 (Homo sapiens), Q96LD8; in the data active = inhibition above about 50%
SENP1 inh: human SENP1 catalytic domain inhibitors, primary screen, biochemical, FRET, uHTS. Sentrin-specific protease 1 (Homo sapiens), Q9P0U3. recombinant SENP1 catalytic domain, CyPet-SUMO1-YPet FRET cleavage. inhibition, % at 10 µM. 0.21% of 360,000 active. AID 624204, 2012;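 active = inhibition at least 30% at 10 µM, raw YFP signal under a set limit, fluorescence ratio 0.5 to 1.5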;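 also: 0% = enzyme with DMSO and 100% = no enzyme wells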
Target sequence (Q9P0U3 419-644 limits assumed): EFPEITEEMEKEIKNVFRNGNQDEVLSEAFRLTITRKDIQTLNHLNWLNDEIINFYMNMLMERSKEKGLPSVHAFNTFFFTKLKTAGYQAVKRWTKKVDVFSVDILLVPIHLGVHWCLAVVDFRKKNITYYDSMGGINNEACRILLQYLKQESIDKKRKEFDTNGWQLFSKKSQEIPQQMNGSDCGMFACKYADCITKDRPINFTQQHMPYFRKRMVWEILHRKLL
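Controls: no-enzyme wells low, DMSO-plus-enzyme wells high control. Test system: human recombinant His6-tagged SENP1 catalytic domain enzyme. Reagent: SFCypet-SUMO1-SFYpet FRET protein substrate, 25 nM final. Doses: one dose per compound, 10 µM, 0.5% DMSO. Detection: FRET, CFP and YFP emission. Timing: 50 min reaction at room temperature.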
SENP8 confirm: SENP8 protease inhibitors, retest, confirmation, biochemical, luminescence, single concentration; AID 488912, 2010; 40% of 6,200 active; Recombinant SENP8, Z-RLRGG-aminoluciferin luminescence, 60 min; shares compounds with SENP7 block; inhibition, % at 12.5 µM;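 active = mean inhibition across replicates above about 50%, limit read from the data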
SENP6 conf: SENP6 protease inhibitors, confirmation, biochemical, luminescence, single concentration; 58% of 6,200 active; recombinant SENP6, Z-RLRGG-aminoluciferin luminescence; inhibition, % at 12.5 µM; AID 488915, 2010; shares compounds with SENP7 block
SENP7 confirm: SENP7 protease inhibitors, retest, confirmation, biochemical, luminescence, single concentration. shares compounds with SENP7 block. recombinant SENP7, Z-RLRGG-aminoluciferin luminescence, 40 min. inhibition, % at 12.5 µM. 69% of 6,200 active
Casp3 SENP sel: caspase-3 protease inhibitors, confirmation, selectivity assay for SENP inhibitor project, biochemical, single concentration. shares compounds with SENP7 block. purified caspase-3, Z-DEVD-aminoluciferin luminescence, 60 min. inhibition, % at 12.5 µM. 60% of 6,200 active;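 active = mean inhibition above about 50%, limit read from the data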;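 also: plate controls were enzyme with DMSO for no effect and wells without caspase-3 for full effect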
SENP luc ctr: interferes with luciferase luminescence in SENP counter-screen; shares compounds with SENP7 block; Pre-incubated SENP8/Z-RLRGG-aminoluciferin, luciferase luminescence interference; inhibition, % at 12.5 µM; 39% of 6,200 active;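 active = mean inhibition above about 50% when retested at one dose, limit read from the data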;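 also: plate controls were DMSO wells with completed reaction for no effect and substrate without enzyme for full effect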
Numbers without * were called inactive; i = inactive; · = no result shown.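 The calls were made as follows, unless noted: active = mean inhibition above about 50% in the one-dose retest (limit read from the data); inactive = the rest.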

SMILES | SENP7 block | SENP8 block-1 | SENP6 inh | HSP90 inh | SENP8 block-2 | SENP1 inh | SENP8 confirm | SENP6 conf | SENP7 confirm | Casp3 SENP sel | SENP luc ctr
CN(C(=O)c1ccccc1Cl)C1CCCCC1 | -12 | 15 | -2 | 4 | -7 | 3 | · | · | · | · | ·
COc1ccccc1-c1cnc(C(O)c2ccc(SC)cc2)[nH]1 (stereo not given) | · | 12 | · | · | · | 1 | · | · | · | · | ·
Cc1cc(-c2nc3ccccc3[nH]2)ccc1N | 91* | -392 | 50* | 6 | 70* | -2 | 87* | 86* | 99* | 93* | 87*
CCCCNC(=O)Oc1c(Br)cc2sc(=O)oc2c1Br | -10 | · | 19 | 1 | 3 | · | · | · | · | · | ·
CCc1nc2ccc(C(=O)N(C)C(C)C)cn2c1N(CCC(C)C)CCN(C)C | · | -8 | · | · | · | -53 | · | · | · | · | ·
c1ccc(-c2nc3ccccc3[nH]2)cc1 | 76* | -12 | 76* | -4 | 71* | -1 | 73* | 66* | 90* | 84* | 69*
CCOc1ccc(/C=C2\SC(=S)N(CCC(=O)O)C2=O)cc1 | 60* | 16 | 99* | 7 | 97* | -25 | 97* | 100* | 103* | 49 | 92*
CCCCCOc1ccc(CSc2ncn[nH]2)cc1 | 16 | -17 | 65* | 0 | 50 | 1 | 71* | 68* | 86* | 25 | 74*
Clc1ccccc1Nc1nnc(-c2ccncc2)s1 | 100* | -399 | 98* | 22* | 96* | 0 | 98* | 99* | 102* | 97* | 34
COc1ccccc1N=c1oc2cc(O)ccc2cc1C(=O)NCC1CCCO1 (stereo not given) | 0 | -239 | -3 | 1 | -2 | -21 | · | · | · | · | ·
COc1ccccc1/C=C/c1nc2ccccc2c(=O)o1 | · | -165 | · | 8 | · | -2 | · | · | · | · | ·
COC(=O)CCCC1=CC2=CC(=O)C(C)(OC(=O)c3cccs3)C(=O)C2=CN1Cc1ccccc1 (stereo not given) | 5 | 13 | 25 | · | 16 | -37 | · | · | · | · | ·
CC1(C)CC(=O)C(C=NCCN2CCN(C(=O)c3ccc(Br)cc3)CC2)=C(O)C1 | -5 | 21 | -1 | 3 | -8 | -1 | · | · | · | · | ·
CCOc1ccc2nc3c(cc2c1)CN(CCCO)C(=NCCOC)S3 | 0 | -174 | -12 | -3 | 2 | -49 | · | · | · | · | ·
CCn1c(O)c(N=Nc2ccc3ccccc3n2)c2ccccc21 | 97* | 39 | 95* | 1 | 94* | 12 | 18 | 23 | 98* | 30 | 6
O=C(Nc1ccccc1)Nc1cccc2cccnc12 | 74* | 8 | 42 | -3 | 60* | -2 | 80* | 80* | 94* | 59* | 77*
COc1ccc2cc3cc(C(=O)N(C)C4CCCCC4)oc3nc2c1 | 61* | -400 | 60* | 0 | 52* | -1 | 6 | 4 | 32 | 38 | -1
NCCNc1cc(N2CCCC2)ccc1[N+](=O)[O-] | 77* | 20 | -12 | 2 | 1 | 5 | -29 | -14 | -5 | -6 | -7
Cc1ccn2cc(-c3ccc(NC(=O)c4ccco4)cc3)nc2c1 | 64* | -51 | 76* | -1 | 48 | 1 | 55* | 53* | 86* | 74* | 16
COc1ccc(OC)c(/C=C/c2ccc3cccc(O)c3n2)c1 | -15 | -307 | -8 | 7 | -16 | -85 | · | · | · | · | ·
Cc1c(C(C)(C)C)s/c(=N/S(=O)(=O)c2ccccc2)n1C | 3 | 11 | -10 | 12 | -11 | -1 | · | · | · | · | ·
NC1=NC(=Nc2cccc(S(=O)(=O)N3CCOCC3)c2)c2ccccc21 | 5 | 28 | -6 | -3 | 1 | 3 | · | · | · | · | ·
c1cncc(-c2nc(-c3cccs3)cs2)c1 | -1 | -69 | -3 | 2 | -7 | 1 | · | · | · | · | ·
Clc1cnc(N/N=C/c2ccco2)c(Cl)c1 | -1 | -70 | 81* | 10 | 61* | -3 | 15 | 19 | 30 | 84* | 20
O=C1C(Nc2cccc(O)c2)=C(N2CCCCC2)C(=O)c2ccccc21 | 41 | 76* | 81* | 3 | 63* | -57 | 57* | 77* | 45 | 94* | -1
SMILES | SENP7 block | SENP8 block-1 | SENP6 inh | HSP90 inh | SENP8 block-2 | SENP1 inh | SENP8 confirm | SENP6 conf | SENP7 confirm | Casp3 SENP sel | SENP luc ctr
O=[N+]([O-])c1c(Nc2ccccc2O)cc(N2CCOCC2)c2nonc12 | 12 | -392 | 1 | -2 | 5 | -26 | · | · | · | · | ·
O=C1CCCCCCCN1Cc1ccccc1 | -6 | 14 | -14 | · | -3 | -1 | · | · | · | · | ·
O=C(c1cc(-c2cccc(O)c2)on1)N1CCCC1 | 18 | 15 | 50* | 10 | 17 | -5 | 45 | 40 | 78* | 70* | 38
O=C(O)c1cc2nc3c(c(C(F)(F)F)n2n1)CCc1ccccc1-3 | 6 | -50 | 72* | -1 | 3 | -2 | -21 | -14 | -8 | -7 | -5
O=C(NN/C(=N/S(=O)(=O)c1ccc(Cl)cc1)c1ccccc1)c1cccc(Cl)c1 | 85* | 20 | 86* | 0 | 71* | 2 | 51* | 64* | 87* | 63* | 38
O=C(/C=C/c1ccccc1)Nc1ccc(Cl)cn1 | · | 8 | · | -5 | · | 0 | · | · | · | · | ·
CN(C)c1ccc(N=C/C=C2\N(C)c3ccccc3C2(C)C)cc1 | 9 | 22 | -17 | 7 | -4 | 10 | · | · | · | · | ·
O=[N+]([O-])c1ccc(-c2nc(-c3ccncc3)no2)cc1 | 6 | 38 | 10 | 1 | 2 | 0 | · | · | · | · | ·
Cn1cccc1/C=C1/SC(=S)N(CC(=O)O)C1=O | -28 | 11 | -20 | -1 | -16 | -53 | · | · | · | · | ·
